Measured values published in publication PMC6457131 (AIDS (London, England), 2019).
Entries after “also recorded” stand apart in the source; their conditions may differ.

How the values were obtained:
EcoHIV-infected mice [1] = details: cited from earlier work
[2] = Intranasal insulin pharmacokinetics in plasma, CSF and cortex; format: in vivo, C57BL/6 mice
EcoHIV-infected mice [3] = assay: Radial arm water maze; format: in vivo, C57BL/6J mice
EcoHIV-infected mice [4] = assay: Contextual fear conditioning; format: in vivo; details: 129x1/SvJ mice, 1 month after infection, during intranasal insulin treatment
EcoHIV = EcoHIV burdens in spleen cells and brain by quantitative PCR; format: in vivo, mice
[5] = system: MAP2 and NeuN in CA1 and CA3 regions of the hippocampus; assay: Hippocampal neuronal integrity by MAP2/NeuN immunofluorescence staining; format: in vivo, mice
Method in brief: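 Brains came from 3 mice per variable after behavioural testing. After perfusion, frozen sections were immunostained for MAP2 (dendrites) and NeuN (neuronal nuclei) and imaged by confocal microscopy. Fluorescence was quantified in hippocampal CA1 and CA3.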

[6] = system: neuronal function and metabolism-related genes in the brain; format: in vivo, mice; details: intranasal insulin daily for 9 days
[7] = intranasal 2.4 IU; cited from earlier work
[8] = intranasal 2.4 IU/mouse, uninfected mice, n = 3-8/group, observed value, ELISA
[9] = intranasal 2.4 IU/mouse, converted with 1 μIU/ml = 0.14 pmol/l
[10] = intranasal insulin daily for 9 days, QPCR

Molecule: [N-]=[N+]=CC(=O)CC[C@H](N)C(=O)O [6-diazo-5-oxo-L-norleucine]
- EcoHIV virus replication (EcoHIV-infected mice [1]): but not virus replication
- murine NCI caused by EcoHIV (EcoHIV-infected mice [1]): can be prevented

Molecule: Human insulin
- cortex insulin level above baseline ([2]; for 3 h following intranasal 2.4 IU/mouse): more than 10 fold
- duration of therapeutic intracerebral insulin concentrations ([2]; intranasal 2.4 IU/mouse): 2 to 3 h
- time by which insulin cleared to baseline, cortex ([2]; intranasal 2.4 IU/mouse): ≤ 6 h
- time by which insulin cleared to baseline, plasma ([2]; intranasal 2.4 IU/mouse): ≤ 6 h
- time by which insulin cleared, CSF ([2]; intranasal 2.4 IU/mouse): ≤ 3 h
- Cmax, CSF [2, 8]: 17 μIU/ml
- Cmax, plasma [2, 8]: 11.7 μIU/ml
- Tmax, CSF [2, 8]: 1 h
- Cmax, CSF [2, 9]: 2.38 pmol/L
- Cmax, cortex [2, 9]: 7.42 pmol/L
- Cmax, plasma [2, 9]: 1.64 pmol/L
- half-life of insulin in cerebrospinal fluid ([2]; intranasal administration to mice): about 2 h
- RAWM visible platform latency (mobility, vision, motivation) (EcoHIV-infected mice [3]; all mouse groups, intranasal insulin daily for 9 days): performed equally well
- day of RAWM testing at which maximum effect on working memory was reached (EcoHIV-infected mice [3]; infected mice, daily retention trial): ≤ 5 days
- NCI in RAWM, 3 months after infection (EcoHIV-infected mice [3]; intranasal 2.4 IU/mouse daily for 9 days, started 3 months after EcoHIV infection): completely reversed; also recorded: fully reversible
- RAWM performance of infected animals after treatment cessation (EcoHIV-infected mice [3]; last 3-day average, compared with infected, continually treated animals): dramatically worsened
- contextual freezing response time of infected mice (EcoHIV-infected mice [4]): returned the freezing response time of infected mice to that of uninfected animals
- peripheral virus burdens after discontinuation of insulin treatment (EcoHIV; EcoHIV + insulin/disc group compared with untreated mice): significantly increased
- HIV DNA brain levels, 3 months after infection (EcoHIV; [10]): not significantly affected
- HIV brain burdens, 1 month after infection (EcoHIV; [10]): significantly reduced
- HIV levels in spleen, 1 month after infection (EcoHIV; [10]): no effect
- NeuN staining of neuronal cell bodies in hippocampus ([5]; all conditions tested): remained unaltered
- MAP2 dendrite staining in CA1 and CA3 regions of hippocampus of infected mice ([5]; intranasal insulin daily for 9 days, three mice per variable): levels similar to uninfected mice
- downmodulation of fourteen genes in brains of EcoHIV-infected mice [6]: fully reversed
- energy metabolism in mouse brain [7]: increases energy metabolism in mouse brain
- plasma glucose levels [7]: but not plasma glucose levels
